Screening results deposited in PubChem by several laboratories.
KCNQ1 act – potentiators or activators of KCNQ1 channel, primary screen, cell-based, thallium flux, high-throughput. actives 0.35% (n = 310,000). B-score at 10 µM. CHO-K1 KCNQ1, thallium flux FluxOR fluorescence; stronger effect = higher value. Potassium voltage-gated channel subfamily KQT member 1 (Homo sapiens), P51787. AID 2648, 2010;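 active = fluorescence ratio B-score, a plate-corrected score, at least three library SD, with initial intensity B-score within 5 SD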
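Schedule – 37 °C overnight plating, 90-min dark dye load, 20-min compound pretreatment · System – stable KCNQ1 CHO-K1 line · Probe or stimulus – thallium- and potassium-containing depolarizing buffer · Measured by – kinetic FluxOR fluorescence, 10 s baseline plus 110 s post-stimulus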
KCNK9 block – KCNK9 potassium channel inhibitors, primary screen, HEK293 cells, thallium flux | Potassium channel subfamily K member 9 (Homo sapiens), Q9NPC2 | FluxOR thallium flux fluorescence; stronger effect = lower value | B-score at 10 µM | actives 1.2% (n = 310,000) | AID 488922, 2010;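 active = ratio B-score over 3 SD below the library mean, with starting fluorescence within 5 SD of its mean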;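 also: negative B-score means less thallium flux so channel inhibition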
hERG protect – hERG rescue from dofetilide block, primary screen, cell-based, CHO-hERG, FluxOR thallium flux, dofetilide IC70; dofetilide IC70 present; activation (rescue from dofetilide block), less the hit threshold, % at 10 µM; actives 0.51% (n = 310,000); AID 1511, 2009;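 active = activation above the mean of controls blocked by dofetilide plus 5 SD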;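 also: thallium influx through hERG after potassium depolarization seen as dye fluorescence rise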
KCNQ1 inh – inhibitors of human KCNQ1 channel, primary screen, cell-based, thallium flux, high-throughput; B-score at 10 µM; Potassium voltage-gated channel subfamily KQT member 1 (Homo sapiens), P51787; AID 2642, 2010; CHO-K1 KCNQ1, FluxOR thallium flux fluorescence; stronger effect = higher value; actives 1.3% (n = 310,000);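 active = compounds whose thallium flux B-score, printed positive for inhibition, exceeds three library SD while starting fluorescence stays within three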;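 also: channel opened by potassium depolarization with thallium stimulus after 20 min compound exposure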
PHOSPHO1 inh – PubChem AID 1565; Phosphoethanolamine/phosphocholine phosphatase (Homo sapiens), Q8TCT1; recombinant PHOSPHO1, absorbance phosphatase assay; inhibition, % at 13.3 µM; actives 1.1% (n = 290,000); in the data active = inhibition above about 60%
KCNK3 inh – human KCNK3 channel inhibitors, primary screen, CHO cells, FluxOR thallium flux, B-score. Potassium channel subfamily K member 3 (Homo sapiens), O14649. FluxOR fluorescence; stronger effect = lower value. B-score at 10 µM. actives 0.84% (n = 340,000);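 active = B-score under library mean minus 4 SD, starting fluorescence ratio at most library mean plus 5 SD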;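 also: more negative B-score means stronger inhibition of thallium flux through KCNK3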
Active calls of the source: *; i = inactive; . = no result given; ! = not confirmed by another sample. The list is not random: actives were taken first. Their share in the collection is about 4%.

SMILES	KCNQ1 act	KCNK9 block	hERG protect	KCNQ1 inh	PHOSPHO1 inh	KCNK3 inh
Cc1cccc2c1CCCC2=O	.	.	.	.	.	i
CCOc1cccc(Oc2ccc(C(F)(F)F)cn2)c1	i	-7.9*	-4	i	14	i
CCCCC(=O)NC(=S)NNC(=O)CC#N	i	i	-3	i	95*	i
CC(=O)c1ccc(N2CCN(C(=O)Cc3cccs3)CC2)cc1	i	i	-14	i	-35	i
Cn1cnnc1SCC(=O)N1CCC(Cc2ccccc2)CC1	i	i	-10	i	63*	i
Cc1nn(-c2ccc(N3CCOCC3)nn2)c(C)c1CCC(=O)Nc1ccccc1	i	i	-7	i	36	i
COc1ccccc1/C=C/C=N/n1c(-c2cc(C)[nH]n2)n[nH]c1=S	i	i	-8	i	62*	i
CCOc1ccccc1N1CCN(C(=S)NC(=O)C23CC4CC(CC(C4)C2)C3)CC1	i	i	-6	i	1	i
N#CCc1ccc(NS(=O)(=O)c2ccc(C3CCCCC3)cc2)cc1	i	-6.9*	-13	i	4	i
CC(=O)c1cccc(NC(=O)C(=O)Nc2cccc3ccccc23)c1	i	i	5.2*	i	24	i
CC(C)CC(=O)Nc1ccc(C(=O)NNC(=S)NC(=O)C2CCCCC2)cc1	i	i	-4	7*	93*	i
COc1ccc(N2CCN(C(=O)CSc3ccc(C)cc3)CC2)cc1	i	i	-6	i	15	i
O=C(c1cccs1)N1N=C(c2ccccc2)CC1c1ccccc1 (stereo unspecified)	i	-7.2*	-5	i	-3	i
O=C(NN1CC(C(=O)OCc2ccccc2F)CC1=O)c1ccccc1 (stereo unspecified)	i	i	-5	i	10	i
COc1ccc(OC)c(S(=O)(=O)N2CCN(c3ccccc3OC)CC2)c1	i	i	-9	i	30	i
O=c1c(O)c(-c2ccc3c(c2)OCO3)oc2ccccc12	33*	i	9.4*	i	1	i
CNC(=S)Nc1cc(C(F)(F)F)ccc1Cl	i	i	-1	i	10	i
CCOC(=O)CNC(=O)Cn1cnc2sc(C)c(S(=O)(=O)N3CCOCC3)c2c1=O	i	i	-1	i	7	i
c1ccc2c(-c3nnc(SCc4cn5ccccc5n4)o3)c[nH]c2c1	i	i	-5	i	85*	i
CC[n+]1c(/C=C/Nc2ccccc2)oc2ccccc21	i	i	-9	i	101*	i
O=C(Cn1c(=O)c2cccn2c2ccccc21)NCCc1ccc(Cl)cc1	i	i	-2	i	44	i
CCOC(=O)OC(C)OC1=C(C(=O)Nc2ccccn2)N(C)S(=O)(=O)c2ccccc21 (stereo unspecified)	i	i	-8	i	.	.
O=C(Nc1ccccc1Cl)C1C2CCC3C(CCC21)C3(Cl)Cl (stereo unspecified)	i	i	-3	i	-8	i
COc1ccccc1NC(C)C(=O)N/N=C/c1ccccc1OCc1cccc(Br)c1 (stereo unspecified)	i	-7.3*	-6	i	-12	i
CC(C)OC(=O)/C(=C\c1ccc2c(c1)c1ccccc1n2C)NC(=O)c1ccccc1	i	-7.9*	-8	i	28	i
SMILES	KCNQ1 act	KCNK9 block	hERG protect	KCNQ1 inh	PHOSPHO1 inh	KCNK3 inh
CC(C)OC(=O)CSc1nc(C(C)C)nc2ccccc12	i	i	-13	i	3	i
CCN(c1ccccc1)S(=O)(=O)c1cccc(C(=O)NCC(c2ccco2)N2CCCC2)c1 (stereo unspecified)	i	i	-9	i	19	i
Cc1ccc(-c2csc(Nc3ccccc3)[n+]2CCc2ccccc2)cc1	i	i	-11	i	1	i
Cn1c(-c2ccc(=O)[nH]c2)nc2ccccc21	i	i	-6	i	44	i
O=C(Nc1nc(-c2ccncc2)cs1)C1c2ccccc2Oc2ccccc21	i	i	-16	i	-11	i
COCCn1nnnc1CN(CCc1ccccc1)Cc1cc2ccc(C)cc2[nH]c1=O	i	i	-10	i	66*	i
CN(C)C(=O)c1ccc(NC(=O)c2ccc(-c3ccc(Cl)cc3)o2)cc1	i	i	-7	i	.	i
O=C(Nc1ccc(S(=O)(=O)N2CCCCC2)cc1)c1ccc(CN2CCc3ccccc3C2)cc1	i	i	-11	6*	46	i
CC(C)(C)c1ccc(OCCCC(=O)NNC(=O)c2ccccc2O)cc1	i	i	-28	8*	.	i
COC(=O)c1sccc1NC(=O)CSc1ccccc1NS(=O)(=O)c1ccc(F)cc1	i	i	-13	i	10	i
COc1cc(CCC(=O)OCC(=O)Nc2ccc(C)cc2Br)cc(OC)c1OC	i	i	-15	i	28	i
CC(C)(C)[C@H]1C=C(C(=O)NCc2nc3ccccc3[nH]2)O[C@@H](OCCCCO)C1	i	i	-12	i	32	i
CCCCCn1c(=N)n(CC(O)COc2ccccc2OC)c2ccccc21 (stereo unspecified)	i	i	-26	7*!	-31	i
CCS(=O)(=O)c1ccc2oc(Nc3ccc(C(C)C)cc3)nc2c1	i	i	-12	i	82*	i
Cc1c(NC(=O)c2ccco2)cccc1C(=O)NN1C(=O)c2ccccc2C1=O	i	i	-6	i	20	i
O=C(COc1cc(Cl)ccc1Cl)Nc1nnc(C2CC2)s1	i	i	-6	i	43	i
O=C(Nc1ccc(Br)cn1)c1cccc(S(=O)(=O)N2CCCC2)c1	.	.	.	.	.	i
CCCCn1c(SCN2C(=O)c3ccccc3C2=O)nc2cc(S(N)(=O)=O)ccc21	i	i	-7	i	90*	i
COc1cc(-c2ccc(NC(=O)CN3CCC(C)CC3)c(OC)c2)ccc1NC(=O)CN1CCC(C)CC1	i	i	-9	i	-4	i
O=C(Nc1nnc(-c2ccccc2)s1)c1ccccc1O	i	i	-7	i	-23	i
